From PubChem
Shown are actives, neighbours in structure and some others; about 1.2% of the full set was active somewhere.
thrombin 1536 – inhibitors of human thrombin. 220,000 tested, 0.26% active. P00734. alpha-thrombin, Boc-VPR-AMC fluorogenic substrate cleavage. AID 1046. inhibition, % at 5 µM;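 active means inhibition at or above 40%; inactive means inhibition below 40%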;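 further: 0% = enzyme with no compound and 100% = wells without enzyme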
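Test system: human alpha-thrombin; medium: pH 7.5 Tris-saline with Tween 20; times: reaction at room temperature; signal: AMC fluorescence at 355 nm excitation and 460 nm emission; also added: Boc-VPR-AMC substrate, 15 µM final; dosing: one concentration per compound, 5 µM, with 0.2% DMSO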
PERK inhibitor – inhibitors of human PERK kinase. inhibition, % at 5.6 µM. CHO PERK-DD fusion, SEAP luminescence translation reporter. AID 1416. Q9NZJ5. 220,000 tested, 0.17% active;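 active means inhibition above the mean inhibition of all tested compounds plus 3 SD, set separately per screening campaign, cut at about 2.9% in these data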;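 further: PERK kinase domain activated by AP20187 dimerizer at 100 nM; 0% = DMSO with dimerizer and 100% = rapamycin at 8.4 µM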
Target sequence (Q9NZJ5 whole entry, looked up, the tested form may be a part): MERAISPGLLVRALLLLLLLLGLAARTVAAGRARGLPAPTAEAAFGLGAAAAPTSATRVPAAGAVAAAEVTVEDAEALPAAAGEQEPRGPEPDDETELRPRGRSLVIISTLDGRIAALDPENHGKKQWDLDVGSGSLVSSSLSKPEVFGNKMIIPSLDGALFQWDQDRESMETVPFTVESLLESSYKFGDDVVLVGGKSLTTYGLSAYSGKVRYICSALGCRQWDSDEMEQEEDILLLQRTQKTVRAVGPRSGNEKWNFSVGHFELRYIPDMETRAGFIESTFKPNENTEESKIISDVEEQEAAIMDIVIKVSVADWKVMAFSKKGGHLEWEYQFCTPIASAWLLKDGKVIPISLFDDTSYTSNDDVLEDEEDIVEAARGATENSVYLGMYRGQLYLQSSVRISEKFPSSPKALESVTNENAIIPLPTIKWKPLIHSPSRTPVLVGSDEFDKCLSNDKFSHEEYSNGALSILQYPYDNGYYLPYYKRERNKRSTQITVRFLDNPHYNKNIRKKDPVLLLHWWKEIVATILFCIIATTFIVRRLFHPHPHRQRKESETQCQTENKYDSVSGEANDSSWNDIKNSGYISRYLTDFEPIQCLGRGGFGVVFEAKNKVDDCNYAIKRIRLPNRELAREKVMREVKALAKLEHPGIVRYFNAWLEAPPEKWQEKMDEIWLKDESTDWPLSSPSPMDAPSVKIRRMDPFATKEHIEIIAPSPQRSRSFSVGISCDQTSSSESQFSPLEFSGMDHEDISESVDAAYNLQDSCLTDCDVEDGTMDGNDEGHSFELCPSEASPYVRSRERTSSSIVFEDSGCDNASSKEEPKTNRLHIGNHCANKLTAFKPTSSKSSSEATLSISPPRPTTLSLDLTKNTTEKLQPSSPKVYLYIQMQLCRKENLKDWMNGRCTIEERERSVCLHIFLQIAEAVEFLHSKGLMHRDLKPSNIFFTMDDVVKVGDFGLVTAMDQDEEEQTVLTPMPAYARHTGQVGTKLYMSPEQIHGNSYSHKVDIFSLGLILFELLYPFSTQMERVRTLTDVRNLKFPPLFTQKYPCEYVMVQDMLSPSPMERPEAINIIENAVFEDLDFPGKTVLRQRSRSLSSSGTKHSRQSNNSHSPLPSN
FXIa inh 1536 – inhibitors of human coagulation factor XIa. inhibition, % at 5 µM. purified FXIa, Boc-Glu-Ala-Arg-AMC fluorogenic substrate. 220,000 tested, 0.14% active. P03951. AID 798;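 active means inhibition of at least 40%; inactive means inhibition below 40%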;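 further: fluorescence of freed AMC excited at 355 nm; 0% = enzyme without compound and 100% = no enzyme blank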
KLK5 inh – inhibitors of human kallikrein 5; Q9Y337; recombinant hK5, fluorogenic AMC substrate cleavage; inhibition, % at 5 µM; 210,000 tested, 0.59% active; AID 873;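 active means inhibition of 40% or more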;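 further: 0% = enzyme controls without compound and 100% = no-enzyme blanks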
Furin inh – inhibitors of human furin; P09958; purified furin, fluorogenic substrate cleavage; inhibition, % at 20 µM or 30 µM; 220,000 tested, 0.061% active; AID 463115; in the data active means inhibition above about 25%
FXIIa inh 1536 – blocks human coagulation factor XIIa protease activity | 220,000 tested, 0.3% active | P00748 | purified FXIIa, Boc-QGR-AMC fluorogenic substrate, 2 h | inhibition, % at 5 µM | AID 800; in the data active means inhibition above about 40%;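 further: 0% = enzyme with no compound and 100% = blank without enzyme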
Starred values were filed as active, the others as inactive; x = no result given.

SMILES	thrombin 1536	PERK inhibitor	FXIa inh 1536	KLK5 inh	Furin inh	FXIIa inh 1536
CC(=O)N1CCc2[nH]c3ccccc3c2C1	2.0	3.3*	0.8	-9.8	-15.4	7.2
CC(C)Sc1nc(C(F)(F)F)cc(=O)n1-c1ccccc1	-5.3	3.0*	-10.7	-1.8	-16.7	-16.9
COc1cc(/C=C(/NC(=O)c2ccccc2)C(=O)N2CCN(C)CC2)c([N+](=O)[O-])cc1OC	19.4	0.0	5.4	40.5*	-7.0	10.0
CCn1nc(CC(=O)O)c2ccccc2c1=O	25.8	0.4	65.8*	19.2	-11.7	25.8
CC12CCC(C(=O)NNc3ccccc3)(OC1=O)C2(C)C (stereo not given)	-3.5	0.4	2.8	5.3	-20.9	8.3
Cc1nc(SCc2ccc(O)c([N+](=O)[O-])c2)n[nH]1	5.6	0.8	13.8	4.2	30.8*	15.0
Cc1ccc(NC(=O)CN2C(=O)S/C(=C\C(=O)Nc3ccc(Cl)cc3)C2=O)cc1	9.8	0.0	3.8	45.1*	-3.3	3.8
CCC(CC)c1nc(NCCC(=O)O)c2ccccc2n1	-2.0	3.1*	-7.5	-13.9	3.9	5.8
CCOC(=O)c1cccc(NC(=O)C2CCN(S(=O)(=O)c3cccs3)CC2)c1	3.5	-0.8	5.4	-8.6	-17.9	17.6
O=C(CP(=O)(c1ccccc1)c1ccccc1)Nc1nc2ccc(Cl)cc2s1	-4.5	-2.4	-4.7	-8.3	-19.8	0.5
Cn1ccnc1SCC(=O)Nc1cc(S(=O)(=O)N2CCOCC2)ccc1Cl	1.5	0.0	8.0	-10.8	-22.3	9.7
O=c1[nH]c2ccccc2nc1-c1ccccc1	10.9	-1.7	19.3	111.9*	-2.2	18.2
Cn1cccc1/C=C1\SC(=O)N(CC(=O)Nc2ccc(Cl)cc2)C1=O	4.1	-0.8	2.4	-20.9	-15.0	12.8
O=C1OC(Nc2ccc(F)c([N+](=O)[O-])c2)c2ccccc21 (stereo not given)	50.3*	0.4	43.9*	26.2	-4.3	25.9
Cc1cccc2c1N(C)C(=O)C2=O	-13.7	0.6	0.8	-3.4	-12.4	6.7
N/C(CSc1ncccc1C(F)(F)F)=N\O	1.0	1.2	11.5	2.1	-27.7	5.9
Cc1csc2c(SCC(=O)NNC(=O)C(Cl)Cl)ncnc12	-6.1	3.1*	2.7	-1.2	-12.3	8.3
O=C(c1ccco1)[C@@H]1[C@@H]2C(=O)N(c3ccc(Br)cc3)C(=O)[C@@H]2C2c3ccccc3C=CN21 (stereo not given in full)	x	0.1	x	x	-0.8	x
CC(c1ccccc1)n1c(-c2cccs2)nc2c(c(=O)c3ccccc3n2C)c1=O (stereo not given)	-7.1	0.2	-4.7	-1.7	-21.0	1.5
CC(C)N(C(=O)/C=C/c1cccc([N+](=O)[O-])c1)C(C)C	-5.9	3.6*	-0.5	18.1	-16.8	8.9
O=C(CCc1nnc(C2CCCCC2)o1)NCCCOc1cccnc1	-0.9	0.2	-0.1	x	-29.0	8.4
CCCCNC(=O)C1=C(N)C(C(=O)Nc2ccc(C)c(S(=O)(=O)N3CCCCC3)c2)SC1=Nc1ccc(C)cc1C (stereo not given)	2.3	0.9	1.1	-5.4	-13.3	9.8
O=C(CN1CCN(c2ccccn2)CC1)Nc1ccc(Oc2ccccc2)cc1	1.7	-0.8	27.4	-6.9	-14.5	56.2*
CCCN(CCC)C(=O)/C=C/c1cccc([N+](=O)[O-])c1	-6.7	0.0	-3.8	-1.7	-14.1	2.7
Cc1nc(SCC(=O)NC(=O)NC(C)(C)C)nc(C)c1C	1.2	0.4	0.9	2.4	-24.4	5.7
SMILES	thrombin 1536	PERK inhibitor	FXIa inh 1536	KLK5 inh	Furin inh	FXIIa inh 1536
COc1ccc2c(c1)CCc1c(C(=O)NCc3ccc(Cl)cc3)noc1-2	-2.5	1.4	-6.9	-22.9	-11.5	1.8
N=c1oc2ccccc2cc1-c1nc(-c2ccc(Cl)cc2)cs1	18.1	-0.7	13.7	47.1*	-14.3	6.8
COc1ccc(CN2CCN(C(=O)C3CCC(CNS(=O)(=O)c4ccccc4)CC3)CC2)c(OC)c1OC (stereo not given)	26.4	-0.2	27.5	20.6	-20.8	101.3*
NC(=O)NOCc1c(Cl)cccc1Cl	-3.5	1.7	5.8	1.8	-20.9	10.5
O=C(c1ccccc1)c1ccccc1C(=O)N1CCCC1	-4.0	-0.3	3.0	-19.4	-20.1	5.7
Cc1sc2ncnc(SCC(=O)NCC(C)C)c2c1C	-0.6	-2.2	0.0	-2.2	-8.5	3.1
CC1(C)CC(=O)C=C(NNC(=O)c2ccccc2O)C1	2.8	0.4	31.6	-34.0	-33.0	60.5*
COc1cc(Cl)c(S(=O)(=O)N2CC(C)OC(C)C2)cc1Cl (stereo not given)	25.7	0.1	12.7	53.8*	-15.0	32.0
Cc1ccc(S(=O)(=O)N2CCN(Cc3cc(C(C)C)ccc3O)CC2)cc1	-0.5	0.0	13.6	3.3	-22.2	43.1*
CSc1sc(C(=O)NC(=O)NCc2ccncc2)c(C)c1-c1ccon1	-6.5	-1.2	-15.7	39.0	3.1	-3.9
O=C(CSc1ncccn1)N/N=C/c1cccc(OC2CSC2)c1	7.6	-0.1	67.8*	15.7	-3.3	17.3
O=c1oc(-c2ccco2)nc2ccccc12	8.1	1.7	22.2	44.2*	-11.0	5.9
COc1cc(OC)c(C2C(C(=O)O)c3ccccc3C(=O)N2C)cc1OC (stereo not given)	2.3	0.9	5.4	-4.7	-14.5	13.4
O=C(Nc1nc(-c2ccccc2)cs1)c1ccc(S(=O)(=O)N2CCc3ccccc32)cc1	-2.3	-0.3	58.8*	-9.2	1.3	15.1
NC(=O)NOCc1ccccc1	11.9	1.0	45.5*	22.6	-4.9	27.7
Cn1c(=N)n(CC(=O)c2cccs2)c2ccccc21	14.4	-0.7	-2.7	45.0*	-4.8	16.1
S=C1Nc2ccccc2Sc2ccc(Cl)cc21	31.1	-0.7	12.5	67.1*	-4.7	5.2
CCCCCc1nc2c(=O)[nH]c3ccccc3c2o1	-4.3	0.9	-6.1	4.1	-19.1	4.5
Cc1c(O)ccc2c3c(c(=O)oc12)CCC(C)C3 (stereo not given)	4.1	0.5	2.7	-22.7	-28.7	9.1
Cn1c(N/N=C/c2cccs2)cc(=O)n(C)c1=O	65.3*	-1.1	-0.4	-9.9	4.2	-3.6
Cc1cccc2cc(C3CC(c4cccs4)=NN3S(C)(=O)=O)c(Cl)nc12 (stereo not given)	-6.7	-0.2	-2.4	-1.8	-3.5	9.9
CN(C)c1ccc(C(=S)N2CCCCCC2)cc1	1.6	2.4	-0.7	2.6	-9.5	7.0
CCSc1nc(C(F)(F)F)cc(=O)n1-c1ccccc1	-8.7	1.4	-9.8	-3.4	-17.7	-16.5
Cc1ccc(S(=O)(=O)N2CCN(Cc3ccccc3C(F)(F)F)CC2)cc1	3.8	1.2	7.9	-2.1	-18.9	25.3
